This is a sample that favours compounds with a hit; in the whole collection about 2.8% have one here.
PAFAH1B2 FP inh: inhibitors of human PAFAH1B2; P68402; inhibition, % at 3.39 µM; recombinant PAFAH1B2, FP-rhodamine activity probe, fluorescence polarization; AID 492953; 340,000 compounds, 1.2% hits;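 active = inhibition above the mean of all tested compounds plus 3 SD, cut at about 24% in these data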
mABHD4 FP: ABHD4 (mouse) inhibition, primary FP screen; Q8VD66; purified mABHD4, FP-Rh probe fluorescence polarization; inhibition, % at 8.92 µM; 370,000 compounds, 0.54% hits;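 active = inhibition exceeding the mean over every tested compound plus 3 SD, cut at about 30% in these data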
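Material: mouse ABHD4 enzyme, wild type; Benchmarks: S159A mutant high control, sample median low control; Buffer or medium: HEPES pH 7.0, NaCl, Pluronic buffer; Signal: fluorescence polarization; Read-out: percent inhibition of probe binding, normalized to plate controls; Timing: pre-incubation 45 min, probe exposure 60 min, at 25 °C; Dosing: 8.92 µM, single dose.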
HTRA1 inh: inhibitors of human serine peptidase HTRA1; Q92743; recombinant HTRA1, FP-rhodamine activity-based probe, fluorescence polarization; inhibition, % at 5.96 µM; 340,000 compounds, 0.5% hits; in the data active = inhibition above about 36%
Target sequence (Q92743 whole entry, looked up): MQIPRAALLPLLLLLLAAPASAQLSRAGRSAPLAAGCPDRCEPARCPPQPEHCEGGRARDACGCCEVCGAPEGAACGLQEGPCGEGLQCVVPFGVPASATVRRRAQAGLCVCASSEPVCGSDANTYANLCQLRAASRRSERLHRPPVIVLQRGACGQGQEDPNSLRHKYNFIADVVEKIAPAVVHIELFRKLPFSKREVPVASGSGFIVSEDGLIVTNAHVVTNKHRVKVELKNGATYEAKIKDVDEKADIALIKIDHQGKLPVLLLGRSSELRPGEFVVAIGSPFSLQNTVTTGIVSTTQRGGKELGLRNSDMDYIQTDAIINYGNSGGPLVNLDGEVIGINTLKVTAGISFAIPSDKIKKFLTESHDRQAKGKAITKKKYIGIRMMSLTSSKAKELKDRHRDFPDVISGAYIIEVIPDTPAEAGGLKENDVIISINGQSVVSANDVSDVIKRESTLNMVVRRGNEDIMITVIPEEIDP
PAFAH1B3 FP inh: blocks human PAF acetylhydrolase 1B catalytic subunit 3; recombinant PAFAH1B3, FP-rhodamine probe, fluorescence polarization; inhibition, % at 3.39 µM; 340,000 compounds, 0.28% hits; AID 492972;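 active = inhibition above the screen-wide average of all tested compounds plus 3 SD, cut at about 25% in these data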
PAFAH2 inh: PAFAH2 (human) inhibition; Q99487; recombinant PAFAH2, FP-rhodamine activity probe, fluorescence polarization; inhibition, % at 3.39 µM; 340,000 compounds, 0.99% hits; AID 492956;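 active = inhibition above the mean over all tested compounds plus 3 SD, cut at about 30% in these data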;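 also: inhibitors block probe labeling of enzyme so polarization drops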
pPAFAH FP inh: inhibitors of human plasma PAF acetylhydrolase (pPAFAH) | recombinant pPAFAH, FP-rhodamine probe fluorescence polarization | Q13093 | 330,000 compounds, 1.5% hits | AID 463082 | inhibition, % at 3.39 µM;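 active = inhibition above the mean inhibition across the screen plus 3 SD, cut at about 25% in these data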;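 also: inhibitors block binding of the rhodamine activity-based probe so polarization drops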
mABHD4 conf: ABHD4 (mouse) inhibition, FP confirmation; purified mABHD4, FP-Rh probe fluorescence polarization; inhibition, % at 8.92 µM; 1,800 compounds, 55% hits; shares compounds with mABHD4 FP;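 active = mean inhibition across replicates above the hit cutoff set in the primary screen, cut at about 30% in these data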
Each line names hits and unclear results; the compound was inactive in the other large screens (follow-up assays come after a bar, where shown).

Cc1ccc(N=Cc2cc3c(cc2[N+](=O)[O-])OCO3)cc1[N+](=O)[O-]	mABHD4 FP 42, pPAFAH FP inh 31 (no result: PAFAH1B2 FP inh, HTRA1 inh, PAFAH1B3 FP inh, PAFAH2 inh) | mABHD4 conf 30
Cc1c(C(=O)OCC(=O)NC(=O)NC2CCCCC2)cccc1[N+](=O)[O-]	none
COc1ccc(-c2cc(C3CC3)nc(N)c2C#N)cc1	none
Cc1c(Cl)cccc1N/C(SCC(=O)N1CCCCCC1)=C(/C#N)c1nc2ccccc2s1	mABHD4 FP 35 | mABHD4 conf 34
Cc1cccc(NC(=O)NNC(=O)c2ccccn2)c1	mABHD4 FP 30.4 | mABHD4 conf inactive
COc1ccc(N2COC3c4cccc5cccc(c45)C32)cc1 (stereo unspecified)	mABHD4 FP 42.6 | mABHD4 conf inactive
COc1ccc(C(=O)OCCN2CCN(C3CN(Cc4cn(Cc5ccccc5C(F)(F)F)nn4)S(=O)(=O)C3)CC2)cc1OC (stereo unspecified)	none (no result: PAFAH1B2 FP inh, HTRA1 inh, PAFAH1B3 FP inh, PAFAH2 inh, pPAFAH FP inh)
COC(=O)[C@]12C[C@H](CC(=O)NCc3cccc(C(F)(F)F)c3)C(=O)N(CCc3ccc(OC)c(OC)c3)C1=C[C@H](C1CCCC1)O[C@@H]2C	none (no result: PAFAH1B2 FP inh, HTRA1 inh, PAFAH1B3 FP inh, PAFAH2 inh, pPAFAH FP inh)
CCC(=O)N(Cc1ccco1)c1nc(-c2cc(OC)ccc2OC)cs1	mABHD4 FP 49 | mABHD4 conf 58
Oc1c(Cl)cc(Cl)cc1/C=N/c1nccs1	none
COC(=O)[C@]12C[C@H](CC(=O)N3CCC(c4ccccc4)CC3)C(=O)N(CCC3=CCCCC3)C1=C[C@H](C(C)C)O[C@@H]2C1CC1	none (no result: PAFAH1B2 FP inh, HTRA1 inh, PAFAH1B3 FP inh, PAFAH2 inh, pPAFAH FP inh)
COCC(=O)Nc1ccccc1-c1ccccc1	none
Cc1cc2c(NC(=O)Nc3ccc(C(F)(F)F)cc3)cccc2nn1	mABHD4 FP 109.4 | mABHD4 conf inactive
COC(=O)c1c(C)oc2c1cc(NS(=O)(=O)c1ccc(C(=O)O)cc1)c1ccccc12	mABHD4 FP 34 | mABHD4 conf inactive
Cc1c(-n2c(O)c(C3=c4ccccc4=NC3=O)sc2=S)c(=O)n(-c2ccccc2)n1C	none
CC(=O)Nc1ccc(S(=O)(=O)NCCc2c[nH]c3ccc(C)cc23)cc1	none (no result: pPAFAH FP inh)
O=C(CN1C(=O)/C(=C2/SC(=S)N(CCS(=O)(=O)O)C2=O)c2ccccc21)Nc1cccc(C(F)(F)F)c1	mABHD4 FP 84.7 | mABHD4 conf 92.5
Nc1nccnc1C(=O)OCC(=O)NC1CCCc2ccccc21 (stereo unspecified)	none
C=CCOC(=O)N1CCN(C(=O)c2ccc3c(c2)nc(C)n3C2CCCC2)CC1	none (no result: PAFAH1B2 FP inh, HTRA1 inh, PAFAH1B3 FP inh, PAFAH2 inh, pPAFAH FP inh)
Cc1cccc(C(=O)OCC(=O)N2CCCCCC2)c1O	none
COCc1cc(N2CCN(C(=O)OC(C)(C)C)C[C@@H]2C)ccc1N1CC[C@H](O)C1	mABHD4 FP 34.8 (no result: PAFAH1B2 FP inh, HTRA1 inh, PAFAH1B3 FP inh, PAFAH2 inh, pPAFAH FP inh) | mABHD4 conf inactive
CCC(=O)N(C)C[C@@H]1[C@H](c2ccc(C3=CCCCC3)cc2)[C@H](CO)N1C(=O)CC	none (no result: PAFAH1B2 FP inh, HTRA1 inh, PAFAH1B3 FP inh, PAFAH2 inh, pPAFAH FP inh)
Cc1cc(/C=C2/C(=O)NN(c3ccccc3)C2=O)c(C)n1-c1ccc(O)cc1	mABHD4 FP 34 | mABHD4 conf inactive
COc1ccc(C2Nc3cccc4cccc(c34)N2)cc1	none
O=C(C1=C(O)C(=O)N(CCc2ccccc2)C1c1cccs1)c1ccco1 (stereo unspecified)	mABHD4 FP 35.1 | mABHD4 conf 31.5
O=C(C1=C(O)C(=O)N(CCc2ccccc2)C1c1cccnc1)c1ccco1 (stereo unspecified)	none
COCc1cc(N2CCN(C(=O)OC(C)(C)C)C[C@H]2C)ccc1N1CC[C@H](O)C1	mABHD4 FP 37.5 (no result: PAFAH1B2 FP inh, HTRA1 inh, PAFAH1B3 FP inh, PAFAH2 inh, pPAFAH FP inh) | mABHD4 conf inactive
O=C(NNC(=O)c1ccccn1)c1cccc([N+](=O)[O-])c1	mABHD4 FP 32.3 | mABHD4 conf inactive
COc1ccccc1C1Nc2cccc3cccc(c23)N1	mABHD4 FP 55 | mABHD4 conf 53
Oc1ccc(NC(=S)N=Nc2c(O)[nH]c3ccc(Br)cc23)cc1	mABHD4 FP 30 (no result: pPAFAH FP inh) | mABHD4 conf 33
CC(C)(C)c1ccc(C(=O)Nc2cccc3ncccc23)cc1	none
CCOC(=O)c1ccc(N2NC(=O)/C(=C/c3ccc(OC(=O)c4ccco4)c(OC)c3)C2=O)cc1	mABHD4 FP 33 (no result: PAFAH1B2 FP inh, HTRA1 inh, PAFAH1B3 FP inh, PAFAH2 inh) | mABHD4 conf inactive
OC(CCN1CCCCC1)(c1ccccc1)C1CC2C=CC1C2 (stereo unspecified)	none (no result: PAFAH1B2 FP inh, HTRA1 inh, PAFAH1B3 FP inh, PAFAH2 inh, pPAFAH FP inh)
